Assay results reported in ChEMBL document CHEMBL1933030, “Conjugation of spermine enhances cellular uptake of the stapled peptide-based inhibitors of p53-Mdm2 interaction” (Bioorg Med Chem Lett, 2011).

Assays:
[1] = target: Tumour suppressor p53/oncoprotein Mdm2 (Homo sapiens, UniProt Q00987); test: Inhibition of p53-MDM2 interaction by ELISA; type: protein assay
HeLa = test: Cellular uptake in human HeLa cells at 10 uM after 2 hrs by FACS analysis relative to control; type: ADME, cell-based
In short: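 HeLa cells were exposed to fluorescein-labelled peptides at 10 μM and analysed by flow cytometry (FACS). Uptake was read as mean cellular fluorescence, shown as representative histograms, and normalized for comparison between peptides.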

Chain of Tumour suppressor p53/oncoprotein Mdm2 (P04637 whole entry): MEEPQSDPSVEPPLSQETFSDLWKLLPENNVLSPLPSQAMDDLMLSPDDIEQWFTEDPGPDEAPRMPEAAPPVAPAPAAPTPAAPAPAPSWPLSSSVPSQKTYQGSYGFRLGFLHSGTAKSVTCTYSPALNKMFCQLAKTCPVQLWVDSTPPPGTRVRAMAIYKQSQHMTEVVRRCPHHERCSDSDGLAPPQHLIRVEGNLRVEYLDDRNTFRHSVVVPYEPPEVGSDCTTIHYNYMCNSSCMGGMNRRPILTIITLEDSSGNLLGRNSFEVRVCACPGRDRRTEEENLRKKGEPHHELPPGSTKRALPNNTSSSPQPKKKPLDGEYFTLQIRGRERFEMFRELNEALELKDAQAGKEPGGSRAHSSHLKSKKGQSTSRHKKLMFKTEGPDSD
Chain of Tumour suppressor p53/oncoprotein Mdm2 (Q00987 whole entry): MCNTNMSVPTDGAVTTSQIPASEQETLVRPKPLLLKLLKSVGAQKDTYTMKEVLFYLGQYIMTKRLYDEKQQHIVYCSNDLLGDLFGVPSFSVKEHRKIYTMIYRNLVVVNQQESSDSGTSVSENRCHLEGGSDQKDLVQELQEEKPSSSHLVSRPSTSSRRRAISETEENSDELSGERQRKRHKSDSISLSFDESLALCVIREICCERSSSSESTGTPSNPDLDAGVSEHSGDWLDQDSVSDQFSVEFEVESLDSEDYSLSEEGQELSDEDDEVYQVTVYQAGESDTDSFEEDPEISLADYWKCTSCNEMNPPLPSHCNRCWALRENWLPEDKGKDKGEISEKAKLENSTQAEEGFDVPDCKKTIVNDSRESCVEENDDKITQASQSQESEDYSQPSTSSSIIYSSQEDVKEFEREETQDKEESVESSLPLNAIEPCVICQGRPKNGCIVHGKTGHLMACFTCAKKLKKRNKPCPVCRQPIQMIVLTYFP

Row | IC50 [1] | Drug uptake (HeLa) | SMILES
1 | 13 nM |  | CC(=O)N[C@@H](CC(C)C)C(=O)N[C@H](C(=O)N[C@@H](Cc1ccccc1)C(=O)N[C@H](CS)C(=O)N[C@@H](Cc1cnc[nH]1)C(=O)N[C@@H](Cc1ccc(O)cc1)C(=O)N[C@@H](Cc1c[nH]c2ccccc12)C(=O)N[C@@H](C)C(=O)N[C@@H](CCC(N)=O)C(=O)N[C@@H](CC(C)C)C(=O)N[C@@H](CS)C(=O)N[C@@H](CO)C(N)=O)[C@@H](C)O
2 |  | 4.5% | CC(C)C[C@H](NC(=O)CCCCCNC(=O)c1ccccc1-c1c2ccc(=O)cc-2oc2cc(O)ccc12)C(=O)N[C@H](C(=O)N[C@@H](Cc1ccccc1)C(=O)N[C@@H](CS)C(=O)N[C@@H](Cc1cnc[nH]1)C(=O)N[C@@H](Cc1ccc(O)cc1)C(=O)N[C@@H](Cc1c[nH]c2ccccc12)C(=O)N[C@@H](C)C(=O)N[C@@H](CCC(N)=O)C(=O)N[C@@H](CC(C)C)C(=O)N[C@@H](CS)C(=O)N[C@@H](CO)C(N)=O)[C@@H](C)O
3 | 57 nM |  | CC(=O)N[C@@H](CC(C)C)C(=O)N[C@H](C(=O)N[C@@H](Cc1ccccc1)C(=O)N[C@@H](CS)C(=O)N[C@@H](Cc1cnc[nH]1)C(=O)N[C@@H](Cc1ccc(O)cc1)C(=O)N[C@@H](Cc1c[nH]c2ccccc12)C(=O)N[C@@H](C)C(=O)N[C@@H](CCC(N)=O)C(=O)N[C@@H](CC(C)C)C(=O)N[C@@H](CS)C(=O)N[C@@H](CO)C(N)=O)[C@@H](C)O
4 |  | 3.3% | CC(C)C[C@H](NC(=O)CCCCCNC(=O)c1ccccc1-c1c2ccc(=O)cc-2oc2cc(O)ccc12)C(=O)N[C@H](C(=O)N[C@@H](Cc1ccccc1)C(=O)N[C@H](CS)C(=O)N[C@@H](Cc1cnc[nH]1)C(=O)N[C@@H](Cc1ccc(O)cc1)C(=O)N[C@@H](Cc1c[nH]c2ccccc12)C(=O)N[C@@H](C)C(=O)N[C@@H](CCC(N)=O)C(=O)N[C@@H](CC(C)C)C(=O)N[C@@H](CS)C(=O)N[C@@H](CO)C(N)=O)[C@@H](C)O
